From ChEMBL document CHEMBL3797175, “Discovery of 6-(difluoro(6-(4-fluorophenyl)-[1,2,4]triazolo[4,3-b][1,2,4]triazin-3-yl)methyl)quinoline as a highly potent and selective c-Met inhibitor” (Eur J Med Chem, 2016)

Tests used:
[1] = Oral bioavailability in Sprague-Dawley rat at 10 mg/kg administered as single dose; assay type: ADME, organism-based; settings: in vivo
Procedure, shortened: (§1)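 Male Sprague-Dawley rats (n=3), single dose. IV 2 mg/kg in 1% DMA/9% Cremophor/90% saline; PO 10 mg/kg in 0.5% CMC-Na. For one compound, IV 10 mg/kg in DMSO/Tween 80/PEG40 and PO 10 mg/kg in 10% DMSO/5% Tween 80/85% saline.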

[2] = Volume of distribution at steady state in Sprague-Dawley rat at 10 mg/kg, iv administered as single dose; assay type: ADME, organism-based; settings: in vivo, read-out: Vdss; procedure, shortened: as §1
[3] = Cmax in Sprague-Dawley rat at 10 mg/kg, po administered as single dose; assay type: ADME, organism-based; parameters: dose 10 mg/kg, route oral; settings: in vivo
Procedure, shortened: (§2)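 Male Sprague Dawley rats (n=3), single dose. iv 2 mg/kg in 1% DMA/9% Cremophor/90% saline. po 10 mg/kg in 0.5% CMC-Na. Where iv was 10 mg/kg: 10% DMSO/10% Tween 80/80% (40% PEG40); po in that case in 10% DMSO/5% Tween 80/85% saline.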

[4] = AUC (0 to infinity) in Sprague-Dawley rat at 10 mg/kg, po administered as single dose; assay type: ADME, organism-based; parameters: dose 10 mg/kg, route oral, time infinity; settings: in vivo
[5] = Tmax in Sprague-Dawley rat at 10 mg/kg, po administered as single dose; assay type: ADME, organism-based; settings: in vivo; procedure, shortened: as §1
[6] = Half life in Sprague-Dawley rat at 10 mg/kg, iv administered as single dose; assay type: ADME, organism-based; settings: in vivo; procedure, shortened: as §2
[7] = Clearance in Sprague-Dawley rat at 10 mg/kg, iv administered as single dose; assay type: ADME, organism-based; settings: in vivo; procedure, shortened: as §2
[8] = target: T1, TPR/MET fusion protein (Mus musculus) (UniProt P16056+F6ZDS4); assay: Inhibition of TPR-MET in mouse […] cells assessed as inhibition of cell proliferation at 10 uM after 72 hrs by SRB or MTT assay relative to control; assay type: cell-based
Procedure, shortened: (§3)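 Cells seeded, exposed next day to a range of concentrations for 72 h. Growth read by sulforhodamine B or MTT. IC50 from four-parameter concentration-response fit. Each concentration tested at least in triplicate, with at least 2 experiments.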

[9] = target: T1, TPR/MET fusion protein (Mus musculus); assay: Inhibition of TPR-MET in mouse […] cells assessed as inhibition of cell proliferation at 1 uM after 72 hrs by SRB or MTT assay relative to control; assay type: cell-based; procedure, shortened: as §3
[10] = Clearance in Sprague-Dawley rat at 2 mg/kg, iv administered as single dose; assay type: ADME, organism-based; settings: in vivo; procedure, shortened: as §2
[11] = Half life in Sprague-Dawley rat at 2 mg/kg, iv administered as single dose; assay type: ADME, organism-based; settings: in vivo; procedure, shortened: as §2
[12] = Volume of distribution at steady state in Sprague-Dawley rat at 2 mg/kg, iv administered as single dose; assay type: ADME, organism-based; settings: in vivo, read-out: Vdss; procedure, shortened: as §1
[13] = Antitumor activity against human EBC1 cells xenografted in athymic nude mouse assessed as tumor growth inhibition at 12.5 mg/kg, po bid for 21 days measured twice a week during compound dosing relative to control; assay type: functional; settings: EBC-1, po, 504 h, read-out: TGI
Procedure, shortened: (§4)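 Nude mice bearing s.c. tumours. Cells were first grown s.c. to 700–800 mm³, then 1.5 mm³ fragments were transplanted s.c. into the right flank. Mice were randomised at 100–200 mm³ (n=6 treated, n=12 vehicle) and dosed orally twice daily for 21 days. Caliper measurement twice weekly; TV = length×width²/2. TGI taken on the final day versus vehicle; Student's t test.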

[14] = Antitumor activity against human EBC1 cells xenografted in athymic nude mouse assessed as tumor growth inhibition at 25 mg/kg, po bid for 21 days measured twice a week during compound dosing relative to control; assay type: functional; settings: EBC-1, po, 504 h, read-out: TGI; procedure, shortened: as §4
[15] = target: Hepatocyte growth factor receptor (Homo sapiens, UniProt P08581); assay: Inhibition of recombinant c-Met (unknown origin) using poly (Glu, Tyr) 4:1 as substrate incubated for 60 mins by ELISA
[16] = test system: Mus musculus; assay: Toxicity in athymic nude mouse xenografted with human EBC1 cells assessed as body weight loss at 25 mg/kg, po bid for 21 days measured twice a week during compound dosing; assay type: organism-based; settings: in vivo, 504 h
Procedure, shortened: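 Nude mice carrying s.c. EBC-1 tumor fragments, randomized at 100–200 mm³ (n=6 treated, n=12 vehicle). Dosed orally twice daily for 21 days. Body weight and caliper tumor volume measured twice weekly.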

T1 sequence (F6ZDS4 whole entry partner, the tested form may be a part): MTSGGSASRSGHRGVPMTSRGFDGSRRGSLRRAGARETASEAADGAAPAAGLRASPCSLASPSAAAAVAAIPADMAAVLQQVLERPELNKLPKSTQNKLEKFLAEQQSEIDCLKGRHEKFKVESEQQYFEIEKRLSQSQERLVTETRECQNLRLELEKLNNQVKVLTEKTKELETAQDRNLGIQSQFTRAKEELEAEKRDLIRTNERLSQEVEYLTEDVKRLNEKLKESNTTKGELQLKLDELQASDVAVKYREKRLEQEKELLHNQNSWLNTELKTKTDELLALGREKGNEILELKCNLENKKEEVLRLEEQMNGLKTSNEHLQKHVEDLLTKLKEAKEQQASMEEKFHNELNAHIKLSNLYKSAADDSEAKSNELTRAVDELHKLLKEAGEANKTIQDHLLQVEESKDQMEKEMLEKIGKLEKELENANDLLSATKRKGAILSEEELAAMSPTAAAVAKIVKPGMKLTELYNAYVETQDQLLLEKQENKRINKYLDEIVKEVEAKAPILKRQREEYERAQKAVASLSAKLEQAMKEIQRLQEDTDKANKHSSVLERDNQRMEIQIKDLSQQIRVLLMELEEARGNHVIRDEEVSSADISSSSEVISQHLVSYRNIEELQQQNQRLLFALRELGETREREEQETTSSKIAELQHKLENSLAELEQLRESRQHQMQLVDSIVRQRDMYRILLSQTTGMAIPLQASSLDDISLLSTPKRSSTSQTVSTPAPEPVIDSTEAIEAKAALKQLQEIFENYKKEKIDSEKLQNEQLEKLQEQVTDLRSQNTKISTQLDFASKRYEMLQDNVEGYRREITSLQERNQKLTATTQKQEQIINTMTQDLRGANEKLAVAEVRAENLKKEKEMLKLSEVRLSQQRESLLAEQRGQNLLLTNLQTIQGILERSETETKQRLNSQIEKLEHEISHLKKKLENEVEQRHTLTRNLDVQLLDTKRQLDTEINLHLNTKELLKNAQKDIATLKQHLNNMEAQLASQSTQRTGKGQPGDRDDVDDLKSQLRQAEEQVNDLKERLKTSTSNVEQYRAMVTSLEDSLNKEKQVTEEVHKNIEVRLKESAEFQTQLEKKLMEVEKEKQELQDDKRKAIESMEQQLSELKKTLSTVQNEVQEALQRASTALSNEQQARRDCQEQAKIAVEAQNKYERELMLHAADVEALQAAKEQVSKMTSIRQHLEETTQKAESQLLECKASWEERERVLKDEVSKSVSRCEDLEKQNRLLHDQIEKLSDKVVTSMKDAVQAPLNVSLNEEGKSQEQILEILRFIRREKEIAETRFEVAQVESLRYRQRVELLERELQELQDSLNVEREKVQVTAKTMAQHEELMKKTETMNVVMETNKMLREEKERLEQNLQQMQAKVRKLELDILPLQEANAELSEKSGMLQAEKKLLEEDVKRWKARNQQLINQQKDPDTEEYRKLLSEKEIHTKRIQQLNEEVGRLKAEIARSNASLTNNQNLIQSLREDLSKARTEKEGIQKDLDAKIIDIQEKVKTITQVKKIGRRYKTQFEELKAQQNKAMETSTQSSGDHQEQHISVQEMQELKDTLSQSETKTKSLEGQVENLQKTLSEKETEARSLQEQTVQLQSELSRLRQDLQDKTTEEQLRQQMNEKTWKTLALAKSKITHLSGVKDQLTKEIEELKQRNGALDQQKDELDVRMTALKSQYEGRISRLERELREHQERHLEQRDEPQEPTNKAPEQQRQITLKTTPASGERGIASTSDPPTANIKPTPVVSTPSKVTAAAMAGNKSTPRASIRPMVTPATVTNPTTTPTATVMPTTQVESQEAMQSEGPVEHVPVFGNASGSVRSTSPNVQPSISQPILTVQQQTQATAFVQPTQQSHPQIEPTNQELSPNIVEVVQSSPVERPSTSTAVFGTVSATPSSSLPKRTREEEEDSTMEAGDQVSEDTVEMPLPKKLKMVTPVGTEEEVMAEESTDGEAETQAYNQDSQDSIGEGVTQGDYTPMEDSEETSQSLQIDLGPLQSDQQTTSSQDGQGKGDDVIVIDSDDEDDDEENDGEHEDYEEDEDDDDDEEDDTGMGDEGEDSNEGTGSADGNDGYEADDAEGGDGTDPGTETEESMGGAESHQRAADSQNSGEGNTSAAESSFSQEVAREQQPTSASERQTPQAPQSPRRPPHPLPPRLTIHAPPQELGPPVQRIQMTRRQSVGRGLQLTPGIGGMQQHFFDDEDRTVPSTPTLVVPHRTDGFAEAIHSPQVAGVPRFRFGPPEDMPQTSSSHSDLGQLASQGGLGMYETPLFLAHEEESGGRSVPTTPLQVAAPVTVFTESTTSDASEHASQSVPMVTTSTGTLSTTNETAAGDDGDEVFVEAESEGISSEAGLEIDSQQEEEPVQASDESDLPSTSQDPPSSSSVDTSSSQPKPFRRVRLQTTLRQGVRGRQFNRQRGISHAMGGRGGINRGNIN
T1 sequence (P16056 25-1379 limits assumed): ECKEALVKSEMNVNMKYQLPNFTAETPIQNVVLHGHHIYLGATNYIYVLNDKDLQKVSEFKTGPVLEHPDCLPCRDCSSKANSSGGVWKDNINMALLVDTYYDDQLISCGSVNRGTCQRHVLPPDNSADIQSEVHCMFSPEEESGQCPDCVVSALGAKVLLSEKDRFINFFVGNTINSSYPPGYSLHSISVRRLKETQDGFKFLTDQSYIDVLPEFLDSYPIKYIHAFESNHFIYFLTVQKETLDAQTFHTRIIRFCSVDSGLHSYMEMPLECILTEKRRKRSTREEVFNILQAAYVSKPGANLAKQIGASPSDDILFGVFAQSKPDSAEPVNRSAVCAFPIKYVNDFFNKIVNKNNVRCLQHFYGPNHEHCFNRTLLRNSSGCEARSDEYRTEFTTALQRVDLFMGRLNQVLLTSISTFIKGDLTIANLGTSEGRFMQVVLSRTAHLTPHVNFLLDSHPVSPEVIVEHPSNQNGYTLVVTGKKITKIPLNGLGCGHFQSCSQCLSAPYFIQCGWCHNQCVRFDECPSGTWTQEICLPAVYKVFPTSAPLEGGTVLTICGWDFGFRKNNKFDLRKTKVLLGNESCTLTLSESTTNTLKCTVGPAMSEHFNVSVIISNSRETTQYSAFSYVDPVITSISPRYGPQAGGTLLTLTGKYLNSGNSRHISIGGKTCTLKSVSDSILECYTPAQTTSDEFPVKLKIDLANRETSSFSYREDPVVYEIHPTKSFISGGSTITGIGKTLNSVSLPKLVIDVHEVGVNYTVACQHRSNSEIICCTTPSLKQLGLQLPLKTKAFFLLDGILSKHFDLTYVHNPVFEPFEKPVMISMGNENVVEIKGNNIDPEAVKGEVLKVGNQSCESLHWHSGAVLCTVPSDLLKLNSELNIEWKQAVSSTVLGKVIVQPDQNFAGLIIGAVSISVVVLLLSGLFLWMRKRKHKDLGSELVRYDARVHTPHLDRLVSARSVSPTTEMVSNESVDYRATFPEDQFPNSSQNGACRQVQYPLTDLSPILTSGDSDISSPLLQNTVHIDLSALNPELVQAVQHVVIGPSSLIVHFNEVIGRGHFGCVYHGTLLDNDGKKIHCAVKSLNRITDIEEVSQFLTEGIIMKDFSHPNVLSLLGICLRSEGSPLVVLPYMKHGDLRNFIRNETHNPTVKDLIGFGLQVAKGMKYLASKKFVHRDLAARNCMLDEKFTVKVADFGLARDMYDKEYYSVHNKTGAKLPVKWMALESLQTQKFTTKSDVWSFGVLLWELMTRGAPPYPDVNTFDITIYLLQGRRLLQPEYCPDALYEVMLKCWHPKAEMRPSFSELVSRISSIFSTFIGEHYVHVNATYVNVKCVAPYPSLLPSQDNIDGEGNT
Sequence of Hepatocyte growth factor receptor (P08581 whole entry): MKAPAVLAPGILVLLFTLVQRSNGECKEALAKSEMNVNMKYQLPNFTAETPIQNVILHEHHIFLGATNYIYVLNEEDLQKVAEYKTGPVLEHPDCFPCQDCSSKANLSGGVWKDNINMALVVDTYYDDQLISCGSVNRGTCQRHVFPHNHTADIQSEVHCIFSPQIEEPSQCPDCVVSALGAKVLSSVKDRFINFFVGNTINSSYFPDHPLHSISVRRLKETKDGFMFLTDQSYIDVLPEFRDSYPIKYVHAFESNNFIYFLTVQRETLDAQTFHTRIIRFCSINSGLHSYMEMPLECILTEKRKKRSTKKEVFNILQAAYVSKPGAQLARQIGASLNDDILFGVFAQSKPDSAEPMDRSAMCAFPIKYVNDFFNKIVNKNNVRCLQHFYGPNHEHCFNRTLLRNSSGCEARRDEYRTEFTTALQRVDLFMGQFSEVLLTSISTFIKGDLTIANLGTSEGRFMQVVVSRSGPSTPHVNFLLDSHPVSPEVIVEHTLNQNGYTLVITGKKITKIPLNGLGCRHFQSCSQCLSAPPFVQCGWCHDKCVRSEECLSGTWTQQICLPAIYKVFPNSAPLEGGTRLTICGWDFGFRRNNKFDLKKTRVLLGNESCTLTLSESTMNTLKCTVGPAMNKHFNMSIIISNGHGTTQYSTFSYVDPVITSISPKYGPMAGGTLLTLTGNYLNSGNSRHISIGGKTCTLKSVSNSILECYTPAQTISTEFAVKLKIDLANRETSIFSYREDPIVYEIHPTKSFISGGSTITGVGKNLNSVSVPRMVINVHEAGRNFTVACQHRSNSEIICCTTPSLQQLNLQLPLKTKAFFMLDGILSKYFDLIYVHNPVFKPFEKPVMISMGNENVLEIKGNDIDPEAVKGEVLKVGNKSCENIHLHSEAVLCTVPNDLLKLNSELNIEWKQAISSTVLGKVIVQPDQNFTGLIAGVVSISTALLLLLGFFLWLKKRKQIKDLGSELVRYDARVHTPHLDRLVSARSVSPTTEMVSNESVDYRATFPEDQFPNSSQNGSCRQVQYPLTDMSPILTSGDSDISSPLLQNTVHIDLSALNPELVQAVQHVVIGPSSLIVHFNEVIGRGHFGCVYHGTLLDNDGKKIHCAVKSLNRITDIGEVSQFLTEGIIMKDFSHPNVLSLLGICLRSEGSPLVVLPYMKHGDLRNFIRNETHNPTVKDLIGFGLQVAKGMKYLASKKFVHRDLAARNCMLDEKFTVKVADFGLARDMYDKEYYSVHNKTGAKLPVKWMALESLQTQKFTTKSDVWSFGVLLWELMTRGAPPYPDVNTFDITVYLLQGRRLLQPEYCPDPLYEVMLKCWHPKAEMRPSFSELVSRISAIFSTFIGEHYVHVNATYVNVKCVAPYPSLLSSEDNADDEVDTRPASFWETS

SMILES	inhibition [8] [%]	inhibition [9] [%]	also measured
Cn1cc(-c2cnc3nnc(C(F)(F)c4ccc5ncccc5c4)n3n2)cn1	–	–	bioavailability [1]: 9.4%; Vd [2]: 0.81 L/kg; Cmax [3]: 209 ng/mL; AUC(0-inf) [4]: 780 ng·h/mL; Tmax [5]: 2.5 h; half-life [6]: 1.14 h; clearance [7]: 22.3 mL/min/kg
c1ccc(Cn2cc(-c3cnc4nnc(Cc5ccc6ncccc6c5)n4n3)cn2)cc1	89.5	68.3	–
Oc1cccc(-c2cnc3nnc(Cc4ccc5ncccc5c4)n3n2)c1	69.9	36.1	–
FC(F)(c1ccc2ncccc2c1)c1nnc2ncc(-c3ccco3)nn12	–	–	clearance [10]: 39.5 mL/min/kg; half-life [11]: 1.53 h; bioavailability [1]: 48%; Cmax [3]: 961 ng/mL; AUC(0-inf) [4]: 2040 ng·h/mL; Tmax [5]: 0.42 h; Vd [12]: 5.14 L/kg; inhibition in vivo at 12.5 mg/kg [13]: 50.1%; inhibition in vivo at 25 mg/kg [14]: 65.8%
O=[N+]([O-])c1cccc(-c2cnc3nnc(Cc4ccc5ncccc5c4)n3n2)c1	88.3	76.6	–
Brc1ccc(-c2cnc3nnc(Cc4ccc5ncccc5c4)n3n2)cc1	83.6	75.8	–
COc1cccc(-c2cnc3nnc(Cc4ccc5ncccc5c4)n3n2)c1	81	69.8	–
Cn1cc(-c2cnc3nnc(Cc4ccc5ncccc5c4)n3n2)cn1	77.8	76.9	–
c1cnc2ccc(Cc3nnc4ncc(-c5cnn(C6CCNCC6)c5)nn34)cc2c1	77	14.9	–
CCCn1cc(-c2cnc3nnc(Cc4ccc5ncccc5c4)n3n2)cn1	88.4	88.1	–
CC(C)(C)OC(=O)N1CCC(n2cc(-c3cnc4nnc(Cc5ccc6ncccc6c5)n4n3)cn2)CC1	86.6	68.9	–
c1csc(-c2cnc3nnc(Cc4ccc5ncccc5c4)n3n2)c1	89.3	85.9	–
Clc1ccc(-c2cnc3nnc(Cc4ccc5ncccc5c4)n3n2)cc1	80.6	69.2	–
CCCn1cc(-c2cnc3nnc(C(F)(F)c4ccc5ncccc5c4)n3n2)cn1	–	–	clearance [10]: 30.7 mL/min/kg; Activity [16]: Toxic; half-life [11]: 1.21 h; bioavailability [1]: 61.6%; Cmax [3]: 1610 ng/mL; AUC(0-inf) [4]: 3390 ng·h/mL; Tmax [5]: 0.5 h; Vd [12]: 3.2 L/kg; inhibition in vivo at 12.5 mg/kg [13]: 75.9%; inhibition in vivo at 25 mg/kg [14]: 96.6%
Oc1cccc(-c2cnc3nnc(Cc4c[nH]c5ccccc45)n3n2)c1	10.2	8.2	–

Second part, led by results:

inhibition [8] [%]	inhibition [9] [%]	SMILES	also measured
17.3	9.9	Brc1ccc(-c2cnc3nnc(Cc4c[nH]c5ccccc45)n3n2)cc1	–
83.5	82.2	Clc1ccc(-c2cnc3nnc(Cc4ccc5ncccc5c4)n3n2)cc1Cl	–
72.2	70.8	Cn1cc(-c2ccc3nnc(C(F)(F)c4ccc5ncccc5c4)n3n2)cn1 [JNJ-38877605]	IC50 [15]: 0.95 nM
78	63.1	c1cnc2ccc(Cc3nnc4ncc(-c5cnc6ccccc6c5)nn34)cc2c1	–
88	53.8	c1ccc(COc2ccc(-c3cnc4nnc(Cc5ccc6ncccc6c5)n4n3)cc2)cc1	–
80.9	58.4	c1ccc(-c2cnc3nnc(Cc4ccc5ncccc5c4)n3n2)cc1	–
97.1	85.5	CCn1cc(-c2cnc3nnc(Cc4ccc5ncccc5c4)n3n2)cn1	–
58	26.9	c1ccc(COc2ccc(-c3cnc4nnc(Cc5c[nH]c6ccccc56)n4n3)cc2)cc1	–
